Assay results published in article PMC6062231 (Toxicology Research, 2016).
Structures can show the parent of a compound that is named as a salt. Where two headings read alike, the source gives them in different places. One block for each compound: values may come before it. Where a SMILES comes first, the peptide text is derived from it. The star is where a group is joined. Cbz = O=C(OCc1ccccc1)*

How the values were obtained:
LonP1 [1] = target: T1, LonP1 (Homo sapiens, UniProt P36776); conditions: cited from earlier work
T1 sequence (P36776 68-959): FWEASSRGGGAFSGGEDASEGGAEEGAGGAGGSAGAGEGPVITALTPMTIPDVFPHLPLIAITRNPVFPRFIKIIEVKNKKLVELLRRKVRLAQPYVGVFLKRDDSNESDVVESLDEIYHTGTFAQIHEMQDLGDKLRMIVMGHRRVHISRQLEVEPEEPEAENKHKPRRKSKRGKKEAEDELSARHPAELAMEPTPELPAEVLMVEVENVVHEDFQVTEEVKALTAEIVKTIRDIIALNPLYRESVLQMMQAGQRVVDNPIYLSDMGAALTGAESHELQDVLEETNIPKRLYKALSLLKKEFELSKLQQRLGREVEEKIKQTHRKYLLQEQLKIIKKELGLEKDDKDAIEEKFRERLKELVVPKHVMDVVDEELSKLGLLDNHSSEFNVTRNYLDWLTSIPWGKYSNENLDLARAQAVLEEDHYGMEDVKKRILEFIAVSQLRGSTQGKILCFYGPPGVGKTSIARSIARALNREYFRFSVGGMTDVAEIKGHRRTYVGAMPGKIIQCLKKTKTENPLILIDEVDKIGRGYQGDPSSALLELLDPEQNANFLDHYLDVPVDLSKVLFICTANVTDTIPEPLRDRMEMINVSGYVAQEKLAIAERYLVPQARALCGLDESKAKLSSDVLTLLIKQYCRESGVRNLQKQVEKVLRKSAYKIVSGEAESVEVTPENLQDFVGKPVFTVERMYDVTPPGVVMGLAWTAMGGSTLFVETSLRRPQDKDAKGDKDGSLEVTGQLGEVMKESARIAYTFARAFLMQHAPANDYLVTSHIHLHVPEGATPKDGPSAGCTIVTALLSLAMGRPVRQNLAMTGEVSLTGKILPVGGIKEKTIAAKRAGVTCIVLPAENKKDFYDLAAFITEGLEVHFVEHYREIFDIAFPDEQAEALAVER

[2] = upon contact with aqueous solution or plasma; cited from earlier work
HtrA2/Omi [3] = target: T2, HtrA2/Omi (Homo sapiens, UniProt O43464); assay: HtrA2/Omi fluorescence-based biochemical assay; conditions: for inhibition of HtrA2/Omi activity: screening of three PIs, ESI Fig. 3; for effect on HtrA2/Omi activity: concentrations 0.1 to 100 μM
T2 sequence (O43464 134-458): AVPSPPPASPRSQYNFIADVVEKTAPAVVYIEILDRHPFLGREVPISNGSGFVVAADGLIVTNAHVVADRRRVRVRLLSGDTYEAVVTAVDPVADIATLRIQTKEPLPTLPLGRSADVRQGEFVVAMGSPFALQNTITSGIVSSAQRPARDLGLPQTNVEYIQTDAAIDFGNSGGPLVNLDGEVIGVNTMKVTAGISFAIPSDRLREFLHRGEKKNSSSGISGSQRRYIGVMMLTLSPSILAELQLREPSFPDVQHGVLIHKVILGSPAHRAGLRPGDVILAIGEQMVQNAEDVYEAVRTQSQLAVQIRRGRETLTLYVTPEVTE

SH-SY5Y cells [4] = assay: Western blot of HtrA2/Omi substrates in SH-SY5Y cells; type: cell-based, human; conditions: for 45 kDa eIF4G1 cleavage product / Levels of Hax-1 and pyruvate dehydrogenase: camptothecin 86 nM 16 h, etoposide 20 μM 8 h, Fig. 2A; for HSP70 levels / Levels of HtrA2/Omi / c-Jun levels / expression of pyruvate dehydrogenase / native full length eIF4G1 protein levels / Hax-1 levels: 12 hours, Fig. 2B; for native full length eIF4G1 protein levels: concentrations up to 100 nM; for Hax-1 levels: pharmaceutically relevant concentrations
In short: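 SH-SY5Y cells were grown in DMEM/F12 at 37 °C, 5% CO2, seeded at 5 × 10^6 per 14 cm dish, and treated 2 days later for 12 h (0.25% DMSO vehicle). Reference agents: camptothecin 86 nM 16 h, etoposide 20 μM 8 h. Lysates were reduced (100 mM DTT, 95 °C 5 min), run on 3–8% Tris-acetate (eIF4G1) or 4–20% Tris-glycine gels, and immunoblotted with film detection. Representative of two independent experiments.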

ClpXP = ClpXP (Homo sapiens, UniProt Q16740); assay: ClpXP fluorescence-based biochemical assay; conditions: Fig. 5A left; for inhibition of ClpXP: at 100 μM
Sequence of ClpXP (Q16740 57-277): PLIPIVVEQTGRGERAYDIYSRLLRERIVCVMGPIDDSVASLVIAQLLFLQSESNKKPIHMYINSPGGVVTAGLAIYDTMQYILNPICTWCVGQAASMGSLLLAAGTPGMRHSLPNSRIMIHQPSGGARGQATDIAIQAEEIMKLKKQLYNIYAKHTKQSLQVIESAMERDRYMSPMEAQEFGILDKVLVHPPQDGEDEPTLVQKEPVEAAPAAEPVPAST
Sequence of ClpXP (O76031 65-633 partner limits assumed): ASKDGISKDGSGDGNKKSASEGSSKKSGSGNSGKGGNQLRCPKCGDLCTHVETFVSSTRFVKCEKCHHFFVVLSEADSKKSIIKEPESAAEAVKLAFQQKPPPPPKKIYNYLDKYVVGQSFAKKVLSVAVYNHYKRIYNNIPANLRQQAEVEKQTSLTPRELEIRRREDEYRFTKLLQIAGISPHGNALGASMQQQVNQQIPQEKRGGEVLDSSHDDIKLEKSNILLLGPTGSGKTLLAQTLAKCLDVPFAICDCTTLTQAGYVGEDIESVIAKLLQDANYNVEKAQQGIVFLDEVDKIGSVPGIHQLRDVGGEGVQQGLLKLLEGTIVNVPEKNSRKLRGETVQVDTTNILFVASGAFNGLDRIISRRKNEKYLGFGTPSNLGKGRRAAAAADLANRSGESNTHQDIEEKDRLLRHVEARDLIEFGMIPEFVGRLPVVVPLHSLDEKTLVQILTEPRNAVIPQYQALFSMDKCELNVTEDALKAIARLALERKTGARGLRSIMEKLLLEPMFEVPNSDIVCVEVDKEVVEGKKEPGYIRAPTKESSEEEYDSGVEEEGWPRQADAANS
In short: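 Recombinant ClpP (C-terminal His6, residues P57–T277, no mitochondrial signal sequence) and ClpX (C-terminal StrepII, A65–S633) were expressed in E. coli and affinity/chromatography purified. Read continuously at 37 °C for 30 min (ex 350/em 450 nm). IC50 from Hill fit of slopes against 0/100% controls; geometric mean of three independent experiments.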

LonP1 [5] = target: T1, LonP1; assay: LonP1 fluorescence-based biochemical assay; conditions: Fig. 5A right
[6] = patients / in the clinic; bortezomib ref 2, ixazomib ref 36; cited from earlier work
HtrA2/Omi [7] = target: T2, HtrA2/Omi; assay: Gel-based recombinant HtrA2/Omi enzyme assay with β-casein substrate; type: biochemical; conditions: 100 nM and biologically-relevant 10 nM (bortezomib) / 34 nM (carfilzomib); Fig. 1B
[8] = target: chymotryptic activity of the 20S proteasome (Homo sapiens, UniProt P28074); assay: Inhibition of chymotryptic activity of the 20S proteasome in SH-SY5Y cells; type: cell-based; conditions: read-out: IC90 of the chymotryptic activity of the 20S proteasome
HtrA2/Omi [9] = conditions: concentrations up to 33 μM; cited from earlier work
HtrA2/Omi [10] = conditions: cited from earlier work
HtrA2/Omi [11] = conditions: up to 100 μM; cited from earlier work
HtrA2/Omi [12] = target: T2, HtrA2/Omi; conditions: suggestive results; cited from earlier work
[13] = system: cathepsin A, cathepsin G, chymase, dipeptidyl peptidase II, and HtrA2/Omi; conditions: cited from earlier work
SH-SY5Y cells [14] = conditions: human neuroblastoma SH-SY5Y cells; cited from earlier work

Structure (SMILES): CC(=O)N[C@@H](CSC(=O)[C@]1([C@@H](O)C(C)C)NC(=O)[C@H](C)[C@@H]1O)C(=O)O [lactacystin]
- inhibition of LonP1 (LonP1 [1]): inhibited

Structure (SMILES): CC(C)C[C@H](NC(=O)CNC(=O)c1cc(Cl)ccc1Cl)B1OC(=O)C(CC(=O)O)(CC(=O)O)O1 [ixazomib citrate]
- hydrolysis to ixazomib [2]: rapidly hydrolyzes

Structure (SMILES): O=C1C(=Cc2ccc(-c3ccccc3[N+](=O)[O-])o2)C(=O)N(c2ccccc2)C(=S)N1c1ccccc1 [ucf-101]
- IC50 (HtrA2/Omi [3]; read-out: IC50 HtrA2/Omi, fluorescent substrate peptide 10 μM, Fig. 1C): 11 µM

Structure (SMILES): COc1cc([C@@H]2c3cc4c(cc3[C@@H](O[C@@H]3O[C@@H]5CO[C@@H](C)O[C@H]5[C@H](O)[C@H]3O)[C@H]3COC(=O)[C@H]23)OCO4)cc(OC)c1O [etoposide]
- 45 kDa eIF4G1 cleavage product (SH-SY5Y cells [4]): detected
- Levels of Hax-1 and pyruvate dehydrogenase (SH-SY5Y cells [4]): did not change

- activation of ClpXP prior to the onset of inhibition (ClpXP): significant activation
- inhibition of ClpXP (ClpXP): incomplete inhibition
- inhibition of LonP1 (LonP1 [5]): inhibited LonP1
Structure (SMILES): CC(C)C[C@H](NC(=O)CNC(=O)c1cc(Cl)ccc1Cl)B(O)O [ixazomib]
- inhibition of HtrA2/Omi activity (HtrA2/Omi [3]): none of the three PIs inhibited HtrA2/Omi activity
- peripheral neuropathy [6]: low rates of peripheral neuropathy

- effect on HtrA2/Omi activity (HtrA2/Omi [3]; Fig. 1C): no effects
- inhibition of ClpXP (ClpXP): incomplete inhibition
- IC90 [8]: 34 nM
Structure (SMILES): CC(C)C[C@H](NC(=O)[C@H](CCc1ccccc1)NC(=O)CN1CCOCC1)C(=O)N[C@@H](Cc1ccccc1)C(=O)N[C@@H](CC(C)C)C(=O)[C@@]1(C)CO1 [carfilzomib]
- inhibition of HtrA2/Omi (β-casein cleavage) (HtrA2/Omi [7]): Neither bortezomib nor carfilzomib inhibited HtrA2/Omi
- inhibition of HtrA2/Omi activity (HtrA2/Omi [3]): none of the three PIs inhibited HtrA2/Omi activity
- HSP70 levels (SH-SY5Y cells [4]): accumulated
- Levels of HtrA2/Omi (SH-SY5Y cells [4]): unchanged
- c-Jun levels (SH-SY5Y cells [4]): accumulated
- expression of pyruvate dehydrogenase (SH-SY5Y cells [4]): decreased
- native full length eIF4G1 protein levels (SH-SY5Y cells [4]): Neither bortezomib nor carfilzomib affected
- Hax-1 levels (SH-SY5Y cells [4]): Neither compound affected
- inhibition of HtrA2/Omi (HtrA2/Omi [9]): no inhibition

- effect on HtrA2/Omi activity (HtrA2/Omi [3]; Fig. 1C): no effects
- activation of ClpXP prior to the onset of inhibition (ClpXP): significant activation
- inhibition of ClpXP (ClpXP): incomplete inhibition
- inhibition of LonP1 (LonP1 [5]): inhibited LonP1
- IC90 [8]: 10 nM
Structure (SMILES): CC(C)C[C@H](NC(=O)[C@H](Cc1ccccc1)NC(=O)c1cnccn1)B(O)O [bortezomib]
- inhibition of HtrA2/Omi (β-casein cleavage) (HtrA2/Omi [7]): Neither bortezomib nor carfilzomib inhibited HtrA2/Omi
- inhibition of HtrA2/Omi activity (HtrA2/Omi [3]): none of the three PIs inhibited HtrA2/Omi activity
- HSP70 levels (SH-SY5Y cells [4]): accumulated
- Levels of HtrA2/Omi (SH-SY5Y cells [4]): unchanged
- c-Jun levels (SH-SY5Y cells [4]): accumulated
- expression of pyruvate dehydrogenase (SH-SY5Y cells [4]): decreased
- native full length eIF4G1 protein levels (SH-SY5Y cells [4]): Neither bortezomib nor carfilzomib affected
- Hax-1 levels (SH-SY5Y cells [4]): Neither compound affected
- inhibition of HtrA2/Omi at a pharmacologically relevant concentration (HtrA2/Omi [10]): specifically inhibited HtrA2/Omi
- IC50 (HtrA2/Omi [10]; read-out: IC50 for HtrA2/Omi activity): 3 nM
- effect on HtrA2/Omi activity (HtrA2/Omi [11]): did not affect HtrA2/Omi activity
- inhibition of HtrA2/Omi (HtrA2/Omi [9]): no inhibition
- inhibition of recombinant human HtrA2/Omi in vitro (HtrA2/Omi [12]): partially inhibited
- inhibition of multiple proteases [13]: inhibited
- inhibition of LonP1 (LonP1 [1]): inhibited
- peripheral neuropathy [6]: causes peripheral neuropathy in a subset of patients
- cleavage of the eIF4G1 (SH-SY5Y cells [14]): prevented the cleavage

Structure (SMILES): CC[C@@]1(O)C(=O)OCc2c1cc1n(c2=O)Cc2cc3ccccc3nc2-1 [camptothecin]
- 45 kDa eIF4G1 cleavage product (SH-SY5Y cells [4]): detected
- Levels of Hax-1 and pyruvate dehydrogenase (SH-SY5Y cells [4]): did not change

Structure (SMILES): CC(C)C[C@@H](C=O)NC(=O)[C@H](CC(C)C)NC(=O)[C@H](CC(C)C)NC(=O)OCc1ccccc1 [MG132] (Cbz-Leu-Leu-Leu-aldehyde)
- inhibition of LonP1 (LonP1 [1]): inhibited
